Laboratory results taken from ChEMBL document CHEMBL1122513, “Synthesis and antiviral activity of carbocyclic analogues of 2'-deoxyribofuranosides of 2-amino-6-substituted-purines and of 2-amino-6-substituted-8-azapurines” (J Med Chem, 1984).
Converted amounts (≈) assume the structure as drawn. “And” between values parts separate entries of the source, which are not always exact repeats. Identical values can stand only once.

Assays:
Human alphaherpesvirus 2 [1] = test: In vitro antiviral activity in secondary cultures of rabbit kidney cells infected with HSV type 2 strain MS; assay type: functional
In short: (§1)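 Scored as a virus rating (VR) from inhibition of CPE caused by HSV-1 strain 377 or HSV-2 strain MS in secondary rabbit kidney cultures or Vero cells. VR ≥1.0 means definite activity, 0.5-0.9 marginal to moderate, and <0.5 usually none. Ranges are pooled from several tests.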

Human alphaherpesvirus 2 [2] = test: Concentration required to inhibit HSV type 2 strain MS induced cytopathogenic affects by 50%; assay type: functional
In short: (§2)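 Inhibition of cytopathogenic effect caused by HSV-1 strain 377 or HSV-2 strain MS, replicating in secondary rabbit kidney cell cultures or in Vero cells. MIC₅₀ is the concentration giving 50% inhibition of virus-induced CPE. Ranges are pooled from several tests in either host cell type.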

Human alphaherpesvirus 1 [3] = test: In vitro antiviral activity in secondary cultures of rabbit kidney cells infected with HSV type 1 strain 377; assay type: functional; in short: as §1
[4] = Compound was evaluated for cytotoxicity to KB cells (derived from human epidermoid carcinoma); assay type: cell-based; conditions: read-out: ED50 (the source's name)
In short: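 KB cells grown in culture and tested under the National Cancer Institute cytotoxicity protocol. The value is reported as ED50 in mcg/mL.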

L1210 [5] = test: Antineoplastic activity of compound in mice inoculated with 10e 5 L1210 leukemia cells was measured as weight change after ip administration of 100 […]; assay type: functional, Mus musculus
In short: (§3)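 Mice received 10⁵ L1210 leukemia cells ip on day 0, then compound ip as a solution or suspension q.d. days 1-9, following NCI protocols. Weight-change difference is the mean weight change of treated mice minus that of untreated leukemic controls, both measured on day 5.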

L1210 [6] = test: Antineoplastic activity of compound in mice inoculated with 10e 5 L1210 leukemia cells was measured as weight change after ip administration of 200 […]; assay type: functional, Mus musculus; in short: as §3
L1210 [7] = test: Antineoplastic activity of compound in mice inoculated with 10e 5 L1210 leukemia cells was measured as weight change after ip administration of 50 […]; assay type: functional, Mus musculus; in short: as §3
Mus musculus [8] = test: Antineoplastic activity of compound in mice inoculated with 10e 5 L1210 leukemia cells was measured as T/C after ip administration of 100 […]; assay type: functional
In short: (§4)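 L1210 leukemia, 10⁵ cells inoculated intraperitoneally into mice on day 0, following NCI protocols. Compound given intraperitoneally as a solution or suspension once daily on days 1-9. T/C % compares lifespan of treated mice with untreated leukemic control mice.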

Mus musculus [9] = test: Antineoplastic activity of compound in mice inoculated with 10e 5 L1210 leukemia cells was measured as T/C after ip administration of 200 […]; assay type: functional; in short: as §4
Mus musculus [10] = test: Antineoplastic activity of compound in mice inoculated with 10e 5 L1210 leukemia cells was measured as T/C after ip administration of 25 […]; assay type: functional; in short: as §4
Mus musculus [11] = test: Antineoplastic activity of compound in mice inoculated with 10e 5 L1210 leukemia cells was measured as T/C after ip administration of 50 […]; assay type: functional; in short: as §4
Human alphaherpesvirus 1 [12] = test: Concentration required to inhibit HSV type 1 strain 377 induced cytopathogenic affects by 50%; assay type: functional; in short: as §2
L1210 [13] = test: Antineoplastic activity of compound in mice inoculated with 10e 5 L1210 leukemia cells was measured as weight change after ip administration of 25 […]; assay type: functional, Mus musculus; in short: as §3
Human alphaherpesvirus 2 [14] = test: In vitro antiviral activity in secondary cultures of rabbit kidney cells against HSV type 2 strain MS; 1.6-2.3; assay type: functional; in short: as §1
Human alphaherpesvirus 2 [15] = test: Concentration required to inhibit HSV type 2 strain MS induced cytopathogenic affects by 50%; 6.4-30; assay type: functional; in short: as §2
Human alphaherpesvirus 1 [16] = test: Concentration required to inhibit HSV type 1 strain 377 induced cytopathogenic affects by 50%; 6.4-9.8; assay type: functional; in short: as §2
Human alphaherpesvirus 1 [17] = test: In vitro antiviral activity in secondary cultures of rabbit kidney cells against HSV type 1 strain 377; 2.5-3.1; assay type: functional; in short: as §1
Vaccinia virus = test: In vitro for antiviral activity in secondary cultures of rabbit kidney cells infected with vaccinia virus; assay type: functional, Orthopoxvirus vaccinia
Human alphaherpesvirus 1 [18] = test: In vitro antiviral activity in secondary cultures of rabbit kidney cells infected with HSV type 1 strain HF; assay type: functional
Human alphaherpesvirus 1 [19] = test: Concentration required to inhibit HSV type 1 strain HF induced cytopathogenic affects by 50%; assay type: functional
L1210 [20] = test: Antineoplastic activity of compound in mice inoculated with 10e 5 L1210 leukemia cells was measured as weight change after ip administration of 100 mg/kg; assay type: functional, Mus musculus; conditions: route intraperitoneal; in short: as §3
L1210 [21] = test: Antineoplastic activity of compound in mice inoculated with 10e 5 L1210 leukemia cells was measured as weight change after ip administration of 200 mg/kg; assay type: functional, Mus musculus; conditions: route intraperitoneal; in short: as §3
Mus musculus [22] = test: Antineoplastic activity of compound in mice inoculated with 10e 5 L1210 leukemia cells was measured as T/C after ip administration of 100 mg/kg; assay type: functional; conditions: route intraperitoneal; in short: as §4
Mus musculus [23] = test: Antineoplastic activity of compound in mice inoculated with 10e 5 L1210 leukemia cells was measured as T/C after ip administration of 200 mg/kg; assay type: functional; conditions: route intraperitoneal; in short: as §4
Human alphaherpesvirus 1 [24] = test: In vitro antiviral activity in secondary cultures of rabbit kidney cells against HSV type 1 strain 377; assay type: functional; in short: as §1
L1210 [25] = test: Antineoplastic activity of compound in mice inoculated with 10e 5 L1210 leukemia cells was measured as weight change after ip administration of 50 mg/kg; assay type: functional, Mus musculus; conditions: route intraperitoneal; in short: as §3
Mus musculus [26] = test: Antineoplastic activity of compound in mice inoculated with 10e 5 L1210 leukemia cells was measured as T/C after ip administration of 50 mg/kg; assay type: functional; conditions: route intraperitoneal; in short: as §4
[27] = Human alphaherpesvirus 1, read-out: MIC50

Nc1nc(Cl)c2nnn(C3CC(O)C(CO)C3)c2n1 (stereo unspecified)
Virus rating (Human alphaherpesvirus 2 [1]): 1.9 | MIC50 (Human alphaherpesvirus 2 [2]): 23 mg/L (≈ 80.8 µM) | Virus rating (Human alphaherpesvirus 1 [3]): 5 and 4.5 | CC50 [4]: 10 mg/L (≈ 35.1 µM) | Weight change (L1210 [5]): -3.4 g | Weight change (L1210 [6]): -4.4 g | Weight change (L1210 [7]): -1.5 g | T/C (Mus musculus [8]): 100% | T/C (Mus musculus [9]): 78% | T/C (Mus musculus [10]): 118% | T/C (Mus musculus [11]): 105% | MIC50 (Human alphaherpesvirus 1 [12]): 1.6 mg/L (≈ 5.62 µM) | MIC50 (Human alphaherpesvirus 1 [12]; [27]): < 1 mg/L | Weight change (L1210 [13]): -1 g

Nc1ncnc2c1ncn2[C@@H]1O[C@H](CO)[C@@H](O)[C@@H]1O [VIDARABINE]
Virus rating (Human alphaherpesvirus 2 [14]): 1.6 | MIC50 (Human alphaherpesvirus 2 [15]): 6.4 mg/L (≈ 23.9 µM) | MIC50 (Human alphaherpesvirus 1 [16]): 6.4 mg/L (≈ 23.9 µM) | Virus rating (Human alphaherpesvirus 1 [17]): 2.5

Cc1cn(C2CC(CO)C(O)C2O)c(=O)[nH]c1=O (stereo unspecified)
Virus rating (Human alphaherpesvirus 2 [1]): 3.2 | MIC50 (Human alphaherpesvirus 2 [2]): 7 mg/L (≈ 27.3 µM) | Virus rating (Human alphaherpesvirus 1 [3]): 5.4 | MIC50 (Human alphaherpesvirus 1 [12]; [27]): 0.8 mg/L (≈ 3.12 µM)

Nc1nc(S)c2ncn(C3CC(O)C(CO)C3)c2n1 (stereo unspecified)
Virus rating (Human alphaherpesvirus 2 [1]): 1.7 | MIC50 (Human alphaherpesvirus 2 [2]): 32 mg/L (≈ 114 µM) | Virus rating (Human alphaherpesvirus 1 [3]): 4.9 | CC50 [4]: > 100 mg/L | Weight change (L1210 [5]): -0.2 g | Weight change (L1210 [6]): 0.5 g | T/C (Mus musculus [8]): 91% | T/C (Mus musculus [9]): 108% | MIC50 (Human alphaherpesvirus 1 [12]; [27]): < 3.2 mg/L

Nc1ncnc2c1ncn2[C@@H]1C[C@H](CO)[C@@H](O)[C@@H]1O
Virus rating (Vaccinia virus): 1.5 and 1.7 | Virus rating (Human alphaherpesvirus 1 [18]): 2.2 and 3.5

OCC1CC(n2cnc3c(O)ncnc32)C(O)C1O (stereo unspecified)
MIC50 (Human alphaherpesvirus 1 [19]; [27]): 97 mg/L (≈ 364 µM) | Virus rating (Vaccinia virus): 1.9 | Virus rating (Human alphaherpesvirus 1 [18]): 2.1

Nc1ccn([C@@H]2C[C@H](CO)[C@@H](O)[C@H]2O)c(=O)n1 (stereo in doubt; form 2)
Virus rating (Human alphaherpesvirus 2 [1]): 3.2 | MIC50 (Human alphaherpesvirus 2 [2]): 2.4 mg/L (≈ 9.95 µM) | MIC50 (Human alphaherpesvirus 1 [19]): 68 mg/L (≈ 282 µM) | Virus rating (Vaccinia virus): 0.9 | Virus rating (Human alphaherpesvirus 1 [18]): 0.8

Nc1nc(O)c2ncn([C@@H]3C[C@H](CO)[C@@H](O)C3)c2n1
Virus rating (Human alphaherpesvirus 2 [1]): 3.7 | MIC50 (Human alphaherpesvirus 2 [2]): 0.8 mg/L (≈ 3.02 µM) | Virus rating (Human alphaherpesvirus 1 [3]): >=4.6 | CC50 [4]: 95 mg/L (≈ 358 µM) | Weight change (L1210 [5]): -3.7 g | T/C (Mus musculus [8]): 96% | MIC50 (Human alphaherpesvirus 1 [12]; [27]): < 0.3 mg/L

Nc1nc(O)c2nnn(C3CC(O)C(CO)C3)c2n1 (stereo unspecified)
Virus rating (Human alphaherpesvirus 2 [1]): 2.1 | MIC50 (Human alphaherpesvirus 2 [2]): 6.9 mg/L (≈ 25.9 µM) | Virus rating (Human alphaherpesvirus 1 [3]): 4.2 | CC50 [4]: > 100 mg/L | Weight change (L1210 [5]): -2.4 g | Weight change (L1210 [6]): -3.2 g | T/C (Mus musculus [8]): 100% | T/C (Mus musculus [9]): 104% | MIC50 (Human alphaherpesvirus 1 [12]; [27]): 0.6 mg/L (≈ 2.25 µM)

OCC1CC(n2nnc3c(O)ncnc32)C(O)C1O (stereo unspecified)
MIC50 (Human alphaherpesvirus 1 [19]; [27]): 298 mg/L (≈ 1120 µM) | Virus rating (Vaccinia virus): 1.2 | Virus rating (Human alphaherpesvirus 1 [18]): 1.5

Nc1nc(Cl)c2ncn(C3CC(O)C(CO)C3)c2n1 (stereo unspecified)
Virus rating (Human alphaherpesvirus 2 [1]): 2 | MIC50 (Human alphaherpesvirus 2 [2]): 37 mg/L (≈ 130 µM) | Virus rating (Human alphaherpesvirus 1 [3]): 1.9 | CC50 [4]: 62 mg/L (≈ 219 µM) | Weight change (L1210 [5]): -1 g | Weight change (L1210 [6]): -2.2 g | T/C (Mus musculus [8]): 106% | T/C (Mus musculus [9]): 106% | MIC50 (Human alphaherpesvirus 1 [12]; [27]): 8.1 mg/L (≈ 28.5 µM)

Nc1nc(N)c2nnn(C3CC(O)C(CO)C3)c2n1 (stereo unspecified)
Virus rating (Human alphaherpesvirus 2 [1]): 2.3 | MIC50 (Human alphaherpesvirus 2 [2]): 10 mg/L (≈ 37.7 µM) | Virus rating (Human alphaherpesvirus 1 [3]): 4 and 4.4 | CC50 [4]: > 100 mg/L | Weight change (L1210 [20]): -0.7 g | Weight change (L1210 [21]): -1.1 g | T/C (Mus musculus [22]): 96% | T/C (Mus musculus [23]): 92% | MIC50 (Human alphaherpesvirus 1 [12]): 2 mg/L (≈ 7.54 µM) | MIC50 (Human alphaherpesvirus 1 [12]; [27]): < 3.2 mg/L

Nc1ccn([C@@H]2C[C@H](CO)[C@@H](O)[C@H]2O)c(=O)n1 (stereo in doubt; form 1)
MIC50 (Human alphaherpesvirus 1 [19]): 93 mg/L and <32 mg/L

Nc1nc(N)c2ncn(C3CC(O)C(CO)C3)c2n1 (stereo unspecified)
Virus rating (Human alphaherpesvirus 2 [1]): 2.9 | MIC50 (Human alphaherpesvirus 2 [2]): 2.4 mg/L (≈ 9.08 µM) | Virus rating (Human alphaherpesvirus 1 [24]): 4.7 | Virus rating (Human alphaherpesvirus 1 [3]): 4.5 | CC50 [4]: > 100 mg/L | Weight change (L1210 [21]): -5.5 g | Weight change (L1210 [25]): -2.8 g | T/C (Mus musculus [23]): 79% | T/C (Mus musculus [26]): 104% | MIC50 (Human alphaherpesvirus 1 [12]): 0.3 mg/L (≈ 1.14 µM) | MIC50 (Human alphaherpesvirus 1 [12]; [27]): 0.6 mg/L (≈ 2.27 µM)
